Experimental data reported in ChEMBL document CHEMBL4359879, “Synthesis and evaluation of 2-carboxy indole derivatives as potent and selective anti-leukemic agents” (Eur J Med Chem, 2019).
Calls of active or inactive are those of the source. The rule behind the calls is not given here.

Tests used:
HL-60 [1] = assay: Effect on human HL60 cells assessed as fold change in DSTYK gene expression at 1.085 uM incubated for 6 hrs by microarray-based method; assay type: functional
How it was run: (§1)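 HL60 cells were treated in triplicate with 1.085 µM or vehicle for 6 h. Total RNA was extracted with on-column DNase treatment and profiled on expression arrays.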

HL-60 [2] = assay: Effect on human HL60 cells assessed as fold change in ITPR3 gene expression at 1.085 uM incubated for 6 hrs by microarray-based method; assay type: functional; how it was run: as §1
HL-60 [3] = assay: Effect on human HL60 cells assessed as fold change in MIR4658 gene expression at 1.085 uM incubated for 6 hrs by microarray-based method; assay type: functional; how it was run: as §1
T-cell = assay: Cytotoxicity against phytohemagglutinin and interleukin-2-stimulated T-lymphocytes (unknown origin) up to 100 uM after 48 hrs by MTT assay; assay type: cell-based
How it was run: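 Post-ficoll lymphocytes from healthy donors were grown in RPMI-1640 with 10% FBS and stimulated overnight with phytohemagglutinin (25 µL/mL) plus IL-2 (50 U/mL). They were then exposed to decreasing concentrations for 48 h. Viability was measured by MTT (0.5 mg/ml final, 4 h), with SDS/HCl solubilization and absorbance at 570/620 nm, as survival relative to controls.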

HL-60 [4] = assay: Effect on human HL60 cells assessed as fold change in MEIOC gene expression at 1.085 uM incubated for 6 hrs by microarray-based method; assay type: functional; how it was run: as §1
Tubulin (Homo sapiens) [5] = target: T1, Tubulin (Homo sapiens) (UniProt P68371+Q9H4B7+P0DPH7+P68366+Q13509+Q71U36+P04350+Q3ZCM7+P07437+P68363+Q9BQE3+Q6PEY2+Q13885+Q9BVA1+Q9BUF5); assay: Induction of microtubule network depolymerization in human HeLa cells assessed as formation of condensed chromosomes at 500 nM incubated for 18 hrs by DAPI staining based fluorescence microscopic method; assay type: cell-based
How it was run: (§2)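 HeLa cells (100,000/mL) cultured overnight on glass-bottom dishes, then exposed to 500 nM or 1 μM, or DMSO, for 18 h. Permeabilized (0.5% Triton X-100) and fixed (3.7% formaldehyde). Stained overnight at 4 °C with anti-β-tubulin, then Alexa Fluor 647 secondary for 1 h at room temperature, and DAPI 1 μg/mL for 10 min. Examined by fluorescence microscopy.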

HL-60 [6] = assay: Effect on human HL60 cells assessed as fold change in ARL17A gene expression at 1.085 uM incubated for 6 hrs by microarray-based method; assay type: functional; how it was run: as §1
HL-60 [7] = assay: Effect on human HL60 cells assessed as fold change in NPIPB8 gene expression at 1.085 uM incubated for 6 hrs by microarray-based method; assay type: functional; how it was run: as §1
Tubulin (Homo sapiens) [8] = target: T1, Tubulin (Homo sapiens); assay: Induction of microtubule network depolymerization in human HeLa cells assessed as fragmented centrosomal material at 500 nM incubated for 18 hrs by DAPI staining based fluorescence microscopic method; assay type: cell-based; how it was run: as §2
Tubulin (Homo sapiens) [9] = target: T1, Tubulin (Homo sapiens); assay: Induction of microtubule network depolymerization in human HeLa cells at 1 uM incubated for 18 hrs by DAPI staining based fluorescence microscopic method; assay type: cell-based; how it was run: as §2
HL-60 [10] = assay: Effect on human HL60 cells assessed as fold change in FBXO25 gene expression at 1.085 uM incubated for 6 hrs by microarray-based method; assay type: functional; how it was run: as §1
RS4-11 [11] = assay: Induction of cell cycle arrest in human RS4:11 cells assessed as effect on S phase at 300 nM incubated for 18 hrs by BrdU/propidium iodide staining based flow cytometric analysis; assay type: functional
How it was run: (§3)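 RS4;11 cells treated with 300 nM or DMSO vehicle for 18 h, then pulsed with 10 μM BrdU for 1 h. Harvested cells immunostained for BrdU/PI (cell cycle), γH2AX (DNA damage) and PARP (apoptosis). Multicolor flow cytometry gated G1, sub-G2-like, G2/M and sub-G0/G1 populations.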

HL-60 [12] = assay: Induction of cell cycle arrest in human HL60 cells assessed as increase in accumulation of cells at sub G1 phase at EC50 by PI staining based flow cytometric analysis; assay type: functional; conditions: TDE = time-dependent effect
HL-60 [13] = assay: Effect on human HL60 cells assessed as fold change in TBCC gene expression at 1.085 uM incubated for 6 hrs by microarray-based method; assay type: functional; how it was run: as §1
RS4-11 [14] = assay: Induction of DNA damage in human RS4:11 cells assessed as accumulation of cells at sub G2 phase at 300 nM incubated for 18 hrs in presence of H2AX antibody by immunofluorescent staining based flow cytometric analysis relative to control; assay type: functional; how it was run: as §3
HL-60 [15] = assay: Effect on human HL60 cells assessed as fold change in HOXB-AS3 gene expression at 1.085 uM incubated for 6 hrs by microarray-based method; assay type: functional; how it was run: as §1
HL-60 [16] = assay: Effect on human HL60 cells assessed as fold change in CEP44 gene expression at 1.085 uM incubated for 6 hrs by microarray-based method; assay type: functional; how it was run: as §1
HL-60 [17] = assay: Effect on human HL60 cells assessed as fold change in PPP1R1A gene expression at 1.085 uM incubated for 6 hrs by microarray-based method; assay type: functional; how it was run: as §1
HL-60 [18] = assay: Effect on human HL60 cells assessed as fold change in ATP6AP1L gene expression at 1.085 uM incubated for 6 hrs by microarray-based method; assay type: functional; how it was run: as §1
HL-60 [19] = assay: Effect on human HL60 cells assessed as fold change in SPATA31A1 gene expression at 1.085 uM incubated for 6 hrs by microarray-based method; assay type: functional; how it was run: as §1
RS4-11 [20] = assay: Induction of apoptosis in human RS4:11 cells assessed as accumulation of cells at G1 phase at 300 nM incubated for 18 hrs in presence of PARP antibody by immunofluorescent staining based flow cytometric analysis relative to control; assay type: functional; how it was run: as §3
HL-60 [21] = assay: Effect on human HL60 cells assessed as fold change in ARL17B gene expression at 1.085 uM incubated for 6 hrs by microarray-based method; assay type: functional; how it was run: as §1
HL-60 [22] = assay: Effect on human HL60 cells assessed as fold change in HRH1 gene expression at 1.085 uM incubated for 6 hrs by microarray-based method; assay type: functional; how it was run: as §1
HL-60 [23] = assay: Induction of differentiation in human HL60 cells assessed as increase in CD11b positive cells at EC50 to EC90 incubated for 24 hrs by 7-AAD staining-based flow cytometric analysis; assay type: functional, cell-based
How it was run: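 Vitamin D3 at 100 nM and ATRA at 2 μM served as positive controls. Stained with APC anti-CD11b and PE anti-CD14 for 30 min at 4 °C, then 7-AAD.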

HL-60 [24] = assay: Induction of apoptosis in human HL60 cells at 300 nM incubated for 18 hrs by Annexin V-FITC/propidium iodide staining-based flow cytometric analysis; assay type: functional, cell-based
How it was run: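 CEM, HL60 or RS4;11 cells (5×10^5) treated with 300 nM or vehicle for 18 h. Stained with FITC-Annexin V in binding buffer for 15 min at 37 °C, then PI (5 μg/mL) for 3 min. Analyzed by flow cytometry.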

CCRF-CEM = assay: Effect on human CEM cells assessed as increase in p53 protein expression at 300 nM incubated for 15 to 360 mins by Western blot analysis; assay type: functional, cell-based
How it was run: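 RS4;11, CEM and HL60 cells were exposed to 300 nM for 0, 15, 30, 60 and 360 min. Lysates were immunoblotted for β-tubulin and p53, with lamin B1 as loading control. Detection was by chemiluminescence.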

HL-60 [25] = assay: Effect on human HL60 cells assessed as fold change in LSMEM1 gene expression at 1.085 uM incubated for 6 hrs by microarray-based method; assay type: functional; how it was run: as §1

Activity (Tubulin (Homo sapiens) [5]): Active
Activity (Tubulin (Homo sapiens) [8]): Active
Activity (Tubulin (Homo sapiens) [9]): Active
Structure (SMILES): COC(=O)c1[nH]c2cc(OC)ccc2c1-c1ccc(C(F)(F)F)cc1
fold change (FC) (HL-60 [1]): 1.61
fold change (FC) (HL-60 [2]): 1.57
fold change (FC) (HL-60 [3]): -1.72
Activity (T-cell): Non-Toxic
fold change (FC) (HL-60 [4]): -1.63
fold change (FC) (HL-60 [6]): -1.5
fold change (FC) (HL-60 [7]): 1.5
fold change (FC) (HL-60 [10]): 1.71
Activity (RS4-11 [11]): inactive
Activity (HL-60 [12]): Tde
fold change (FC) (HL-60 [13]): -1.54
Activity (RS4-11 [14]): 2.3%
fold change (FC) (HL-60 [15]): -1.54
fold change (FC) (HL-60 [16]): 1.76
fold change (FC) (HL-60 [17]): -1.7
fold change (FC) (HL-60 [18]): -1.53
fold change (FC) (HL-60 [19]): -1.61
Activity (RS4-11 [20]): 7%
fold change (FC) (HL-60 [21]): -1.5
fold change (FC) (HL-60 [22]): 1.51
Activity (HL-60 [23]): Active
Activity (HL-60 [24]): Active
Activity (CCRF-CEM): Active
fold change (FC) (HL-60 [25]): -1.69
